# According to ChEMBL document CHEMBL4400542, “Epidermal Growth Factor Receptor-Targeted Multifunctional Photosensitizers for Bladder Cancer Imaging and Photodynamic Therapy” (J Med Chem, 2019):
# Active and inactive are the calls of the source. The rule behind the calls is not given here.
# What was measured:
# UMUC3 [1] = experiment: Induction of apoptosis in human UM-UC-3 cells assessed as increase in apoptotic cells at 100 nM in presence of light by Annexin V/propidium iodide-stining based flow cytometry; type: functional, cell-based
# UMUC3 [2] = experiment: Anti-tumor activity against human UM-UC-3 cells xenografted in SCID mouse assessed as tumor necrosis at 0.47 umol/kg, iv in presence of 135 J/cm2 light irradiation at 24 hrs post injection and measured at 72 hrs post light exposure; type: functional, organism-based
# [3] = Induction of singlet oxygen generation assessed as energy transfer from the triplet chlorins to oxygen by femtosecond transient absorption spectroscopy; type: functional
# UMUC3 [4] = experiment: Induction of apoptosis in human UM-UC-3 cells assessed as increase in necrotic cells at 1 uM in presence of light by Annexin V/propidium iodide-stining based flow cytometry; type: functional, cell-based
# UMUC3 [5] = experiment: Induction of apoptosis in human UM-UC-3 cells assessed as increase in apoptotic cells at 1 uM in presence of light by Annexin V/propidium iodide-stining based flow cytometry; type: functional, cell-based
# [6] = Induction of singlet oxygen generation in Ar-saturated toluene solution at 670 nm assessed as decay rate constant of triplet excited state by femtosecond transient absorption spectroscopy; type: functional
# [7] = target: Epidermal growth factor receptor (Homo sapiens) (UniProt P00533); experiment: Inhibition of EGFR autophosphorylation at Ty1068 in human T24 cells at 1 uM followed by PDT and measured after 24 hrs by Western blot analysis; type: cell-based
# UMUC3 [8] = experiment: Anti-tumor activity against human UM-UC-3 cells xenografted in SCID mouse at 0.47 umol/kg, iv in presence of 135 J/cm2 light irradiation at 24 hrs post injection and measured every day till day 60; type: functional, organism-based
# How it was run: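 UMUC-3 cells implanted in right flank of SCID mice; at 4–5 mm tumors, PS given i.v. at 0.47 µmol/kg. Tumors exposed to 665 nm light, 135 J/cm2 at 75 mW/cm2, 24 h post-injection. Tumor regrowth monitored daily; mice euthanized at >400 mm3; tumor-free status scored at day 60.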
# T-24 [9] = experiment: Induction of apoptosis in human T24 cells assessed as increase in apoptotic cells at 1 uM in presence of light by Annexin V/propidium iodide-stining based flow cytometry; type: functional, cell-based
# [10] = Induction of singlet oxygen generation in deaerated toluene at 670 nm assessed as rate of singlet decay by femtosecond transient absorption spectroscopy; type: functional
# T-24 [11] = experiment: Induction of apoptosis in human T24 cells assessed as increase in apoptotic cells at 100 nM in presence of light by Annexin V/propidium iodide-stining based flow cytometry; type: functional, cell-based
# UMUC3 [12] = experiment: Induction of apoptosis in human UM-UC-3 cells assessed as increase in necrotic cells at 100 nM in presence of light by Annexin V/propidium iodide-stining based flow cytometry; type: functional, cell-based
# T-24 [13] = experiment: Induction of apoptosis in human T24 cells assessed as increase in necrotic cells at 1 uM in presence of light by Annexin V/propidium iodide-stining based flow cytometry; type: functional, cell-based
# [14] = target: Epidermal growth factor receptor (Homo sapiens) (UniProt P00533); experiment: Inhibition of EGFR autophosphorylation at Ty1068 in human UM-UC-3 cells at 1 uM followed by PDT and measured after 24 hrs by Western blot analysis; type: cell-based
# [15] = Induction of singlet oxygen generation in oxygen-saturated toluene solution at 670 nm assessed as decay rate constant of triplet excited state by femtosecond transient absorption spectroscopy; type: functional
# [16] = Induction of singlet oxygen generation in deaerated toluene at 670 nm assessed as singlet decay life time by femtosecond transient absorption spectroscopy; type: functional
# [17] = target: Epidermal growth factor receptor (Homo sapiens) (UniProt P00533); experiment: Inhibition of EGFR autophosphorylation at Ty1068 in human UM-UC-3 cells at 100 nM followed by PDT and measured after 24 hrs by Western blot analysis; type: cell-based
# Sequence of Epidermal growth factor receptor (Homo sapiens) (P00533 whole entry): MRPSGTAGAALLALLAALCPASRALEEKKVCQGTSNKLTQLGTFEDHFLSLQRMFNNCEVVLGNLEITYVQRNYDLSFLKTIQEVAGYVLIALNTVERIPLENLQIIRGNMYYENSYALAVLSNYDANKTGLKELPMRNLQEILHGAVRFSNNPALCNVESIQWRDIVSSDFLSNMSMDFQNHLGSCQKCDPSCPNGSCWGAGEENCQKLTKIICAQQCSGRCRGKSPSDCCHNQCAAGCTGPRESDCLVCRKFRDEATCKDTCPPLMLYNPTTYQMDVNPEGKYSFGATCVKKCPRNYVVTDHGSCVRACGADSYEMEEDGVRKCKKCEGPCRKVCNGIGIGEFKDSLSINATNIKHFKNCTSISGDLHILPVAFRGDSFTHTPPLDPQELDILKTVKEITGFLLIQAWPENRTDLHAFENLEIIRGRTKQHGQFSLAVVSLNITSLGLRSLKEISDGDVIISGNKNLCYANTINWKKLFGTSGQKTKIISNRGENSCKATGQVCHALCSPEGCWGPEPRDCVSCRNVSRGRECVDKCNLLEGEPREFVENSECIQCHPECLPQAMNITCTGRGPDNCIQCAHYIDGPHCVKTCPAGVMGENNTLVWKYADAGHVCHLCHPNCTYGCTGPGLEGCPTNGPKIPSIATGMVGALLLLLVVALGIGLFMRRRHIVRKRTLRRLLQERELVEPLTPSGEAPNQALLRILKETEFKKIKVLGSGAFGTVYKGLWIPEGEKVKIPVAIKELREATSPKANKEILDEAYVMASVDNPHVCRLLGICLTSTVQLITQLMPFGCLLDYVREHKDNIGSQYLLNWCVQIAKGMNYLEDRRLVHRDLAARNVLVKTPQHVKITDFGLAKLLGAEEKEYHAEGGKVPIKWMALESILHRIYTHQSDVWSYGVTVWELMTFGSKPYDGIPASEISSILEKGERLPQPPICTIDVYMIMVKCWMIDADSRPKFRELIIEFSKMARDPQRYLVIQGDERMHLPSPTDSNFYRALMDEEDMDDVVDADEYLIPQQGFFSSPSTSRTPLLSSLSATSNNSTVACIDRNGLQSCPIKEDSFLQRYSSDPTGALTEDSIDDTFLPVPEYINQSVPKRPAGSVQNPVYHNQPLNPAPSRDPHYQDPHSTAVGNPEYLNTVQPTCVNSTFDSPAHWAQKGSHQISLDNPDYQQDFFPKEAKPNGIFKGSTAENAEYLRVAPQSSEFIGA
smiles,measurement,setting,value
CCC1=C(C)c2cc3[nH]c(cc4nc(c5c6[nH]c(cc1n2)c(C)c6C(=O)C5)[C@@H](CCC(=O)NCc1cccc(C#Cc2cccc(Nc5ncnc6cc(OCCOC)c(OCCOC)cc56)c2)c1)[C@@H]4C)c(C)c3C(C)OCc1cccc(I)c1 (some centres not stated),Activity,UMUC3 [1],Active
same,Activity,UMUC3 [2],Active
same,K,[3],1.03 ×10¹⁰ /M/s
same,Activity,UMUC3 [4],Active
same,Activity,UMUC3 [5],Active
same,K,[6],9.8 ×10⁴ /s
same,inhibition,[7],Active
same,Activity,UMUC3 [8],Active
same,Activity,T-24 [9],Active
same,K,[10],7.5 ×10⁹ /s
same,Activity,T-24 [11],inactive
same,Activity,UMUC3 [12],Active
same,Activity,T-24 [13],Active
same,inhibition,[14],Active
same,K,[15],2.07 ×10⁵ /s
same,Time,[16],133 pS
same,inhibition,[17],Active
